According to ChEMBL document CHEMBL2203243, “Synthesis and biological evaluation of novel benzimidazole derivatives and their binding behavior with bovine serum albumin” (Eur J Med Chem, 2012):
Values after ≈ are worked out from the molar mass of the structure shown.

What was measured:
[1] = Antimicrobial activity against Eberthella typhosa by microbroth dilution method; assay type: functional
Summary of the method: (§1)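 Two-fold serial broth microdilution in 96-well microtest plates, run against four Gram-positive strains, five Gram-negative strains and two fungi.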

[2] = test system: Candida; assay: Antimicrobial activity against Candida mycoderma by microbroth dilution method; assay type: functional; summary of the method: as §1
[3] = test system: Staphylococcus aureus; assay: Antimicrobial activity against Staphylococcus aureus ATCC 25923 by microbroth dilution method; assay type: functional; summary of the method: as §1
[4] = test system: Candida albicans; assay: Antimicrobial activity against Candida albicans by microbroth dilution method; assay type: functional; summary of the method: as §1
[5] = test system: Escherichia coli; assay: Antimicrobial activity against Escherichia coli DH52 by microbroth dilution method; assay type: functional; summary of the method: as §1
[6] = test system: Shigella dysenteriae; assay: Antimicrobial activity against Shigella dysenteriae by microbroth dilution method; assay type: functional
[7] = test system: Staphylococcus aureus; assay: Antimicrobial activity against methicillin-resistant Staphylococcus aureus N315 by microbroth dilution method; assay type: functional
[8] = test system: Pseudomonas aeruginosa; assay: Antimicrobial activity against Pseudomonas aeruginosa by microbroth dilution method; assay type: functional; summary of the method: as §1
[9] = test system: Micrococcus luteus; assay: Antimicrobial activity against Micrococcus luteus ATCC 4698 by microbroth dilution method; assay type: functional; summary of the method: as §1
[10] = test system: Bacillus subtilis; assay: Antimicrobial activity against Bacillus subtilis by microbroth dilution method; assay type: functional; summary of the method: as §1
[11] = Lipophilicity, log P of the compound by UV-Vis spectrophotometric method based saturation shake flask assay; assay type: physicochemical; settings: octanol/water
Summary of the method: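 Log P measured by the traditional saturation shake-flask partition, with compound quantified by UV-vis spectrophotometry.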

[12] = test system: Bacillus; assay: Antimicrobial activity against Bacillus proteus by microbroth dilution method; assay type: functional; summary of the method: as §1
[13] = test system: Escherichia coli; assay: Potency index, ratio of MIC of chloromycin to MIC of compound against Escherichia coli DH52 by microbroth dilution method; assay type: functional
[14] = test system: Pseudomonas aeruginosa; assay: Potency index, ratio of MIC of chloromycin to MIC of compound against Pseudomonas aeruginosa by microbroth dilution method; assay type: functional
[15] = test system: Candida; assay: Potency index, ratio of MIC of fluconazole to MIC of compound against Candida mycoderma by microbroth dilution method; assay type: functional
[16] = molecular target: Albumin (Bos taurus, UniProt P02769); assay: Binding affinity to BSA at pH 7.4 by UV-vis absorption spectroscopic method; assay type: ADME; settings: cattle, isolated protein
[17] = test system: Staphylococcus aureus; assay: Potency index, ratio of MIC of chloromycin to MIC of compound against methicillin-resistant Staphylococcus aureus N315 by microbroth dilution method; assay type: functional

Albumin, sequence (P02769 whole entry): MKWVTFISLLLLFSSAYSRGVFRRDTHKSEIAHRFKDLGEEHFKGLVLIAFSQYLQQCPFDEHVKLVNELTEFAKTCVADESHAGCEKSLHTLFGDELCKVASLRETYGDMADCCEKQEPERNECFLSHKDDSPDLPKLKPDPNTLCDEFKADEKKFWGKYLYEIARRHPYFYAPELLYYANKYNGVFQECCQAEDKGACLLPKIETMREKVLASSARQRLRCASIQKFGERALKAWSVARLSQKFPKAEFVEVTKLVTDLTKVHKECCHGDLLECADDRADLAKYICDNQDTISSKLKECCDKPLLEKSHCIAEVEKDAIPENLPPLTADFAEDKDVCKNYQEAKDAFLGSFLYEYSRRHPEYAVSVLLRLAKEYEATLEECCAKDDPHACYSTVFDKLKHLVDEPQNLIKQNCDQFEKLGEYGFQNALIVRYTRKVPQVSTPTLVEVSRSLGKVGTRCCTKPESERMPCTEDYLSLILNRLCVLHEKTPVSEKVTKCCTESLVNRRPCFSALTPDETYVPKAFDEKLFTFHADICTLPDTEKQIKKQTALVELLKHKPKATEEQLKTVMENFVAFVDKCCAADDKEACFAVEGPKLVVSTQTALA

Structure (SMILES) | MIC [1] [µg/mL] | MIC [2] [µg/mL] | MIC [3] [µg/mL] | MIC [4] [µg/mL] | MIC [5] [µg/mL] | MIC [6] [µg/mL] | MIC [7] [µg/mL] | MIC [8] [µg/mL] | MIC [9] [µg/mL] | MIC [10] [µg/mL] | logP ([11]; read-out: logP) | MIC [12] [µg/mL] | logP [11] | Ratio [13] | Ratio [14] | Ratio [15] | Activity [16] | Ratio [17]
ClCc1nc2ccccc2[nH]1 | 512 (≈ 3070 µM) | > 512 | > 512 | 512 (≈ 3070 µM) | 256 (≈ 1540 µM) | 512 (≈ 3070 µM) | > 512 | > 512 | 512 (≈ 3070 µM) | > 512 | 1.44 | > 512 |  |  |  |  |  | 
CCCCCCCCCCCCn1c(CNNC(=O)c2sc(C(=O)NNCc3nc4ccccc4n3CCCCCCCCCCCC)c(C)c2C)nc2ccccc21 | 256 (≈ 310 µM) | 64 (≈ 77.6 µM) | 128 (≈ 155 µM) | 256 (≈ 310 µM) | 128 (≈ 155 µM) | 16 (≈ 19.4 µM) | 8 (≈ 9.69 µM) | 128 (≈ 155 µM) | > 512 | 512 (≈ 620 µM) |  | > 512 | ND(Insoluble) |  |  |  |  | 
CCCCCCCCCCCCCCCCCCn1c(CNNC(=O)c2sc(C(=O)NNCc3nc4ccccc4n3CCCCCCCCCCCCCCCCCC)c(C)c2C)nc2ccccc21 | 64 (≈ 64.4 µM) | 256 (≈ 258 µM) | 256 (≈ 258 µM) | > 512 | 512 (≈ 515 µM) | 512 (≈ 515 µM) | 512 (≈ 515 µM) | 512 (≈ 515 µM) | > 512 | > 512 |  | > 512 | ND(Insoluble) |  |  |  |  | 
Cc1c(C(=O)NNCc2nc3ccccc3n2Cc2ccc(Cl)c(Cl)c2)sc(C(=O)NNCc2nc3ccccc3n2Cc2ccc(Cl)c(Cl)c2)c1C | > 512 | > 512 | 32 (≈ 39.7 µM) | > 512 | 512 (≈ 635 µM) | > 512 | > 512 | > 512 | > 512 | 512 (≈ 635 µM) | 7.16 | > 512 |  |  |  |  |  | 
Cc1c(C(=O)NNCc2nc3ccccc3n2Cc2ccc(F)cc2F)sc(C(=O)NNCc2nc3ccccc3n2Cc2ccc(F)cc2F)c1C | 128 (≈ 173 µM) | 256 (≈ 346 µM) | 64 (≈ 86.4 µM) | 64 (≈ 86.4 µM) | 128 (≈ 173 µM) | 256 (≈ 346 µM) | 128 (≈ 173 µM) | 128 (≈ 173 µM) | 256 (≈ 346 µM) | 256 (≈ 346 µM) | 4.96 | 128 (≈ 173 µM) |  |  |  |  |  | 
Cc1c(C(=O)NNCc2nc3ccccc3n2Cc2ccc(F)cc2)sc(C(=O)NNCc2nc3ccccc3n2Cc2ccc(F)cc2)c1C | 128 (≈ 182 µM) | 32 (≈ 45.4 µM) | 128 (≈ 182 µM) | 64 (≈ 90.8 µM) | 32 (≈ 45.4 µM) | 128 (≈ 182 µM) | 128 (≈ 182 µM) | 128 (≈ 182 µM) | 128 (≈ 182 µM) | 32 (≈ 45.4 µM) | 5.25 | 128 (≈ 182 µM) |  |  |  |  |  | 
Cc1c(C(=O)NNCc2nc3ccccc3n2Cc2ccc(Cl)cc2)sc(C(=O)NNCc2nc3ccccc3n2Cc2ccc(Cl)cc2)c1C | 16 (≈ 21.7 µM) | 32 (≈ 43.4 µM) | 32 (≈ 43.4 µM) | 16 (≈ 21.7 µM) | 8 (≈ 10.8 µM) | 32 (≈ 43.4 µM) | 32 (≈ 43.4 µM) | 32 (≈ 43.4 µM) | 16 (≈ 21.7 µM) | 32 (≈ 43.4 µM) | 6.19 | 32 (≈ 43.4 µM) |  |  |  |  |  | 
Cc1c(C(=O)NNCc2nc3ccccc3n2Cc2cccc(Cl)c2)sc(C(=O)NNCc2nc3ccccc3n2Cc2cccc(Cl)c2)c1C | 256 (≈ 347 µM) | 64 (≈ 86.8 µM) | 128 (≈ 174 µM) | 128 (≈ 174 µM) | 32 (≈ 43.4 µM) | 128 (≈ 174 µM) | 16 (≈ 21.7 µM) | 128 (≈ 174 µM) | 32 (≈ 43.4 µM) | 128 (≈ 174 µM) | 6.34 | 128 (≈ 174 µM) |  |  |  |  |  | 
Cc1c(C(=O)NNCc2nc3ccccc3n2Cc2ccccc2Cl)sc(C(=O)NNCc2nc3ccccc3n2Cc2ccccc2Cl)c1C | 128 (≈ 174 µM) | 128 (≈ 174 µM) | 32 (≈ 43.4 µM) | 32 (≈ 43.4 µM) | 32 (≈ 43.4 µM) | 32 (≈ 43.4 µM) | 16 (≈ 21.7 µM) | 64 (≈ 86.8 µM) | 16 (≈ 21.7 µM) | 32 (≈ 43.4 µM) | 6.25 | 16 (≈ 21.7 µM) |  |  |  |  |  | 
CCCn1c(CNNC(=O)c2sc(C(=O)NNCc3nc4ccccc4n3CCC)c(C)c2C)nc2ccccc21.Cl | 4 | 128 | 256 | 32 | 256 | 128 | 32 | 32 | 256 | 256 |  | 16 |  |  |  |  |  | 
CCCCCCCCCCn1c(CNNC(=O)c2sc(C(=O)NNCc3nc4ccccc4n3CCCCCCCCCC)c(C)c2C)nc2ccccc21.Cl | 4 | 4 | 2 | 8 | 4 | 8 | 2 | 16 | 8 | 2 |  | 2 |  |  |  |  |  | 
Cc1c(C(=O)NNCc2nc3ccccc3n2Cc2ccc(F)cc2)sc(C(=O)NNCc2nc3ccccc3n2Cc2ccc(F)cc2)c1C.Cl | 256 | 8 | 256 | 64 | 16 | 8 | 32 | 64 | 64 | 16 |  | 128 |  |  |  |  |  | 
Cc1c(C(=O)NN)sc(C(=O)NN)c1C | 512 (≈ 2240 µM) | 512 (≈ 2240 µM) | > 512 | 512 (≈ 2240 µM) | 512 (≈ 2240 µM) | 512 (≈ 2240 µM) | > 512 | > 512 | 512 (≈ 2240 µM) | > 512 |  | > 512 | -1.41 |  |  |  |  | 
Cc1c(C(=O)NNCc2nc3ccccc3[nH]2)sc(C(=O)NNCc2nc3ccccc3[nH]2)c1C | 512 (≈ 1050 µM) | 256 (≈ 524 µM) | > 512 | > 512 | 512 (≈ 1050 µM) | 512 (≈ 1050 µM) | > 512 | > 512 | 256 (≈ 524 µM) | 128 (≈ 262 µM) | 1.25 | 256 (≈ 524 µM) |  |  |  |  |  | 
Cc1c(C(=O)NN)sc(C(=O)NNCc2nc3ccccc3[nH]2)c1C | 64 (≈ 179 µM) | 128 (≈ 357 µM) | 256 (≈ 714 µM) | 256 (≈ 714 µM) | 512 (≈ 1430 µM) | 512 (≈ 1430 µM) | 256 (≈ 714 µM) | 256 (≈ 714 µM) | 128 (≈ 357 µM) | 64 (≈ 179 µM) | 0.84 | 128 (≈ 357 µM) |  |  |  |  |  | 
CCCn1c(CNNC(=O)c2sc(C(=O)NNCc3nc4ccccc4n3CCC)c(C)c2C)nc2ccccc21 | 256 (≈ 447 µM) | 256 (≈ 447 µM) | 512 (≈ 894 µM) | 512 (≈ 894 µM) | 256 (≈ 447 µM) | 256 (≈ 447 µM) | 32 (≈ 55.9 µM) | 128 (≈ 223 µM) | 256 (≈ 447 µM) | 256 (≈ 447 µM) | 3.7 | 256 (≈ 447 µM) |  |  |  |  |  | 
CCCCCCn1c(CNNC(=O)c2sc(C(=O)NNCc3nc4ccccc4n3CCCCCC)c(C)c2C)nc2ccccc21 | 64 (≈ 97.4 µM) | 32 (≈ 48.7 µM) | 32 (≈ 48.7 µM) | 32 (≈ 48.7 µM) | 8 (≈ 12.2 µM) | 64 (≈ 97.4 µM) | 4 (≈ 6.09 µM) | 32 (≈ 48.7 µM) | 64 (≈ 97.4 µM) | 32 (≈ 48.7 µM) | 6.62 | 64 (≈ 97.4 µM) |  |  |  |  |  | 
CCCCCCCCn1c(CNNC(=O)c2sc(C(=O)NNCc3nc4ccccc4n3CCCCCCCC)c(C)c2C)nc2ccccc21 | 64 (≈ 89.8 µM) | 4 (≈ 5.61 µM) | 32 (≈ 44.9 µM) | 16 (≈ 22.4 µM) | 32 (≈ 44.9 µM) | 16 (≈ 22.4 µM) | 8 (≈ 11.2 µM) | 16 (≈ 22.4 µM) | 16 (≈ 22.4 µM) | 32 (≈ 44.9 µM) | 8.19 | > 512 |  |  |  |  |  | 
CCCCCCCCCCn1c(CNNC(=O)c2sc(C(=O)NNCc3nc4ccccc4n3CCCCCCCCCC)c(C)c2C)nc2ccccc21 | 4 (≈ 5.2 µM) | 2 (≈ 2.6 µM) | 2 (≈ 2.6 µM) | 4 (≈ 5.2 µM) | 4 (≈ 5.2 µM) | 8 (≈ 10.4 µM) | 2 (≈ 2.6 µM) | 4 (≈ 5.2 µM) | 16 (≈ 20.8 µM) | 4 (≈ 5.2 µM) |  | 8 (≈ 10.4 µM) | ND(Insoluble) | 8 | 8 | 2 | Active | 8
O=C(N[C@H](CO)[C@H](O)c1ccc([N+](=O)[O-])cc1)C(Cl)Cl [CHLORAMPHENICOL] | 32 (≈ 99 µM) |  | 16 (≈ 49.5 µM) |  | 32 (≈ 99 µM) | 32 (≈ 99 µM) | 16 (≈ 49.5 µM) | 32 (≈ 99 µM) | 8 (≈ 24.8 µM) | 32 (≈ 99 µM) |  | 32 (≈ 99 µM) |  |  |  |  |  | 
OC(Cn1cncn1)(Cn1cncn1)c1ccc(F)cc1F [FLUCONAZOLE] |  | 4 (≈ 13.1 µM) |  | 1 (≈ 3.27 µM) |  |  |  |  |  |  |  |  |  |  |  |  |  | 
CCn1cc(C(=O)O)c(=O)c2cc(F)c(N3CCNCC3)cc21 [NORFLOXACIN] | 4 (≈ 12.5 µM) |  | 0.5 (≈ 1.57 µM) |  | 16 (≈ 50.1 µM) | 4 (≈ 12.5 µM) | 8 (≈ 25.1 µM) | 16 (≈ 50.1 µM) | 2 (≈ 6.26 µM) | 1 (≈ 3.13 µM) |  | 8 (≈ 25.1 µM) |  |  |  |  |  | 
